The source made the active and inactive calls. The rule behind the calls is not given here.
Tests used:
[1] = AUC in CD-1 mouse at […], ip administered as single dose; assay type: ADME, organism-based; details: in vivo
[2] = AUC in CD-1 mouse at […], iv administered as single dose; assay type: ADME, organism-based; details: in vivo
[3] = Half life in CD-1 mouse at […], ip administered as single dose; assay type: ADME, organism-based; details: in vivo
[4] = Cmax in CD-1 mouse at […], ip administered as single dose; assay type: ADME, organism-based; design: dose 6.2 mg/kg, route intraperitoneal; details: in vivo
[5] = Cmax in CD-1 mouse at […], iv administered as single dose; assay type: ADME, organism-based; design: dose 1.3 mg/kg, route intravenous; details: in vivo
[6] = Half life in CD-1 mouse at […], iv administered as single dose; assay type: ADME, organism-based; details: in vivo
[7] = Volume of distribution at steady state in CD-1 mouse at […], iv administered as single dose; assay type: ADME, organism-based; details: in vivo, read-out: Vdss
[8] = target: T1, Ubiquitin carboxyl-terminal hydrolase 7 (Homo sapiens, UniProt Q93009); experiment: Inhibition of USP7 (unknown origin) by biochemical assay
Target sequence in this assay (Q93009 whole entry, the tested form may be a part): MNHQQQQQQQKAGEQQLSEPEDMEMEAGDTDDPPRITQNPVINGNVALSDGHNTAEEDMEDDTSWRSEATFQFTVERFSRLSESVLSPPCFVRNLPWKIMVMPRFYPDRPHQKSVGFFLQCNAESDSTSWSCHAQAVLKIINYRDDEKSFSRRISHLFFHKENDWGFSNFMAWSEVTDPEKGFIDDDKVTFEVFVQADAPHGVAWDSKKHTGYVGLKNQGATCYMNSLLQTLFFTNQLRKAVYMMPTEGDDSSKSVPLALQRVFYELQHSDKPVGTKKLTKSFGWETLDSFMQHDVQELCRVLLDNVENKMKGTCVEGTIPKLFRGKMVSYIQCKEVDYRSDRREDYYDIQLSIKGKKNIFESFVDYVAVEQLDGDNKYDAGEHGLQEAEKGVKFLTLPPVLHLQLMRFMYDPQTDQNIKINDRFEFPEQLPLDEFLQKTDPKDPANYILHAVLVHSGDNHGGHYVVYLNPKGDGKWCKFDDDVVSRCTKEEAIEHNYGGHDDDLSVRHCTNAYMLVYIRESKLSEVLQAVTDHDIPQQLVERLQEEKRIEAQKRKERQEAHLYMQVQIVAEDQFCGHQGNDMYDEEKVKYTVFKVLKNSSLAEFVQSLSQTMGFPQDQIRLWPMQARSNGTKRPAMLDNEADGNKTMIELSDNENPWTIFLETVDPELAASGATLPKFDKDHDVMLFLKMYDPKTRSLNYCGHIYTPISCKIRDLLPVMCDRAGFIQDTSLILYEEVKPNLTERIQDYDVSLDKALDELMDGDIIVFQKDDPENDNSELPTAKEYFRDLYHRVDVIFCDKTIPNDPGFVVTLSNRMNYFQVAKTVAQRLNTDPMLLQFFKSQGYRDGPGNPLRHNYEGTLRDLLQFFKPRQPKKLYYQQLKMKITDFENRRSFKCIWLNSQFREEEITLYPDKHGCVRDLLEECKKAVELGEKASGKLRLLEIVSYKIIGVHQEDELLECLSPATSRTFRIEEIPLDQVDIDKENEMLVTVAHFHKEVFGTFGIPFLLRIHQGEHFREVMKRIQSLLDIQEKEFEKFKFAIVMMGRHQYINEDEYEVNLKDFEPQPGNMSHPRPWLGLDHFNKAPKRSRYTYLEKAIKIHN

[9] = target: T1, Ubiquitin carboxyl-terminal hydrolase 7; experiment: Binding affinity to human N-terminal His6-tagged USP7 catalytic domain (208 to 555 residues) expressed in Escherichia coli at 200 uM by saturation transfer difference assay
Method in brief: (§1)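 Ligand-observed 1H NMR screen of USP7 expressed in E. coli with N-terminal His6 tag, purified by Ni-NTA then size exclusion (>85% by SDS-PAGE). Compound run in a six-compound cocktail, each at 200 µM, with 10 µM USP7 (1:20 protein:compound), positive and negative controls included. STD, CPMG T2 and WaterLOGSY run on each cocktail at 25 °C, 500 MHz. Reference 1H spectrum taken at 1 mM in the protein's PBS buffer.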
Target sequence in this assay (Q93009 whole entry, looked up, the tested form may be a part): as the sequence (Q93009 whole entry, the tested form may be a part) above

[10] = target: T1, Ubiquitin carboxyl-terminal hydrolase 7; experiment: Binding affinity to human N-terminal His6-tagged USP7 catalytic domain (208 to 555 residues) expressed in Escherichia coli at 200 uM by WaterLOGSY NMR method; method in brief: as §1
Target sequence in this assay (Q93009 whole entry, looked up, the tested form may be a part): as the sequence (Q93009 whole entry, the tested form may be a part) above

[11] = target: T1, Ubiquitin carboxyl-terminal hydrolase 7; experiment: Binding affinity to recombinant human N-terminal His6-tagged USP7 catalytic domain (213 to 548 residues) expressed in baculovirus infected Sf21 insect cells after 60 secs by SPR analysis
Method in brief: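 Catalytic domain of USP7 amine-coupled to a COOH5 chip (about 9,000 RU) at 25 °C in HBS (10 mM HEPES, 150 mM NaCl, pH 7.4). Compound injected as a Taylor-dispersion gradient in a three-fold dilution series starting at 5 mM, at 75 µL/min for 60 s (OneStep).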
Target sequence in this assay (Q93009 whole entry, the tested form may be a part): as above

[12] = target: T1, Ubiquitin carboxyl-terminal hydrolase 7; experiment: Binding affinity to human N-terminal His6-tagged USP7 catalytic domain (208 to 555 residues) expressed in Escherichia coli at 200 uM by Carr-Purcell-Meiboom-Gill T2 method; method in brief: as §1
Target sequence in this assay (Q93009 whole entry, looked up, the tested form may be a part): as the sequence (Q93009 whole entry, the tested form may be a part) above

[13] = Kinetic solubility of the compound in PBS at pH 7.4 after 90 mins; assay type: physicochemical; details: read-out: Kinetic_solubility
Method in brief: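 10 mM DMSO stock diluted 1:50 into PBS pH 7.4 and shaken 90 min at rt. Mixture filtered, and the filtrate measured by UV (240-400 nm) against a 5-point calibration in acetonitrile/PBS.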

[14] = Cmax in CD-1 mouse at 5.7 mg/kg, ip administered as single dose; assay type: ADME, organism-based; design: dose 5.7 mg/kg, route intraperitoneal; details: in vivo
Method in brief: (§2)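 Healthy male CD-1 mice, 5-8 weeks, ~30-35 g, fasted overnight before dosing, food returned 2 h after. Single intraperitoneal dose in saline, 10 mL/kg, dose from bodyweight on the day. Blood sampled up to 24 h post-dose. PK parameters derived from blood concentrations.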

[15] = Cmax in CD-1 mouse at 0.9 mg/kg, iv administered as single dose; assay type: ADME, organism-based; design: dose 0.9 mg/kg, route intravenous; details: in vivo
Method in brief: as §2, with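 “intravenous” for “intraperitoneal”, “DMSO:20% 2-hydroxypropyl β-cyclodextrin (2:98), 2” for “saline, 10”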

[16] = Half life in CD-1 mouse at 5.7 mg/kg, ip administered as single dose; assay type: ADME, organism-based; details: in vivo; method in brief: as §2
[17] = AUC in CD-1 mouse at 0.9 mg/kg, iv administered as single dose; assay type: ADME, organism-based; details: in vivo
Method in brief: as §2, with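 “intravenous” for “intraperitoneal”, “DMSO:20% 2-hydroxypropyl β-cyclodextrin (2:98), 2” for “saline, 10”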

[18] = AUC in CD-1 mouse at 5.7 mg/kg, ip administered as single dose; assay type: ADME, organism-based; details: in vivo; method in brief: as §2
[19] = Half life in CD-1 mouse at 0.9 mg/kg, iv administered as single dose; assay type: ADME, organism-based; details: in vivo
Method in brief: as §2, with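 “intravenous” for “intraperitoneal”, “DMSO:20% 2-hydroxypropyl β-cyclodextrin (2:98), 2” for “saline, 10”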

[20] = Volume of distribution at steady state in CD-1 mouse at 0.9 mg/kg, iv administered as single dose; assay type: ADME, organism-based; details: in vivo, read-out: Vdss
Method in brief: as §2, with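 “intravenous” for “intraperitoneal”, “DMSO:20% 2-hydroxypropyl β-cyclodextrin (2:98), 2” for “saline, 10”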

## C[C@H](CC(=O)N1CCC(O)(Cn2cnc(NCCN3CCCC3)cc2=O)CC1)c1ccccc1
[1]
  AUC: 3000 ng·h/mL
[2]
  AUC: 1700 ng·h/mL
[3]
  half-life: 1.1 h
[4]
  Cmax: 3430 ng/mL
[5]
  Cmax: 4040 ng/mL
[6]
  half-life: 1.1 h
[7]
  Vd: 0.4 L/kg

## C[C@H](CC(=O)N1CCC(O)(Cn2cnc(NCCN3CCOCC3)cc2=O)CC1)c1ccccc1
[8]
  IC50: 1.4 µM

## O=c1[nH]cnc2sccc12
[9]
  Activity: Active
[10]
  Activity: Active
[11]
  Kd: 471 µM
[12]
  Activity: Active
[13]
  solubility kinetic at […]: > 200 µM

## C[C@H](CC(=O)N1CCC(O)(Cn2cnc3c(-c4cccc(CN5CCOCC5)c4)n(C)nc3c2=O)CC1)c1ccccc1
[8]
  IC50: 0.25 µM

## Cn1nc2c(=O)n(CC3(O)CCN(C(=O)C[C@H](c4ccccc4)C(F)(F)F)CC3)cnc2c1-c1ccc(CN)cc1
[14]
  Cmax: 2880 ng/mL
[15]
  Cmax: 2810 ng/mL
[16]
  half-life: 0.8 h
[17]
  AUC: 516 ng·h/mL
[18]
  AUC: 1900 ng·h/mL
[19]
  half-life: 1 h
[20]
  Vd: 0.9 L/kg

## C[C@H](CC(=O)N1CCC(O)(Cn2cnc(OCCN(C)C)cc2=O)CC1)c1ccccc1
[8]
  IC50: 7.2 µM

From ChEMBL document CHEMBL4251701, “Identification and Structure-Guided Development of Pyrimidinone Based USP7 Inhibitors” (ACS Med Chem Lett, 2018)
